Data set [1] deals with Rattus norvegicus. Put plainly: Antioxidant activity in Sprague-Dawley rat brain tissue model of transient middle cerebral artery occlusion stroke model assessed as increase in glutathione levels per mg of protein at 80 mg/kg […] measured 24 hrs after reperfusion by DTNB assay (reference value: 23.47 nmol). It counts as functional.
Data set [2] relates to Rattus norvegicus. The data set is described as follows: Antioxidant activity in Sprague-Dawley rat brain tissue model of transient middle cerebral artery occlusion stroke model assessed as increase in superoxide dismutase levels per mg of protein at 380 mg/kg […] measured 24 hrs after reperfusion by nitroblue tetrazolium assay relative to control. It counts as functional.

The test system of data set [3] is Rattus norvegicus. Put plainly: Antioxidant activity in Sprague-Dawley rat brain tissue model of transient middle cerebral artery occlusion stroke model assessed as increase in glutathione peroxidase levels per mg of protein at 80 mg/kg […] measured 24 hrs after reperfusion by DTNB assay relative to control. The class given is functional.
The test system of data set [4] is Rattus norvegicus. Put plainly: Antioxidant activity in Sprague-Dawley rat brain tissue model of transient middle cerebral artery occlusion stroke model assessed as increase in glutathione peroxidase levels per mg of protein at 380 mg/kg […] measured 24 hrs after reperfusion by DTNB assay relative to control. The class given is functional.
A short description of data set [5]: Induction of nitric oxide release in potassium phosphate buffer at pH 7.4 at 0.1 mM after 30 mins by Griess assay. It counts as physicochemical. The following applies: pH 7.4, 0.5 h, 100 µM. The procedure, abridged: (§1)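 Compound (0.1 mM) in PBS pH 7.4 containing 2% DMSO and 5.0 mM L-cysteine was held at 37 °C for 15–300 min. Samples were taken every 15 min up to 120 min, then every 30 min. Each sample was reacted with Griess reagent for 10 min at 37 °C and absorbance read at 540 nm. Nitrite was quantified from a nitrite standard curve. Means reported; intra-group variation <10%.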
(In general: The Griess reaction detects nitrite, a stable product of nitric oxide.)

A short description of data set [6]: Induction of nitric oxide release in potassium phosphate buffer at pH 7.4 at 0.1 mM after 45 mins by Griess assay. The class given is physicochemical. Particulars: pH 7.4, 0.75 h, 100 µM. Put shortly:
as §1

Data set [7] in a line: Induction of nitric oxide release in potassium phosphate buffer at pH 7.4 at 0.1 mM after 60 mins by Griess assay. It counts as physicochemical. Particulars: pH 7.4, 1 h, 100 µM. Put shortly:
as §1

Data set [8] is described as follows: Induction of nitric oxide release in potassium phosphate buffer at pH 7.4 at 0.1 mM after 90 mins by Griess assay. It counts as physicochemical. The following applies: pH 7.4, 1.5 h, 100 µM. Put shortly:
as §1

Data set [9] in a line: Induction of nitric oxide release in potassium phosphate buffer at pH 7.4 at 0.1 mM after 120 mins by Griess assay. The class given is physicochemical. Particulars: pH 7.4, 2 h, 100 µM. Put shortly:
as §1

Data set [10] can be described thus: Induction of nitric oxide release in potassium phosphate buffer at pH 7.4 at 0.1 mM after 150 mins by Griess assay. It counts as physicochemical. The following applies: pH 7.4, 2.5 h, 100 µM. The procedure, abridged:
as §1

Data set [11] in a line: Induction of nitric oxide release in potassium phosphate buffer at pH 7.4 at 0.1 mM after 180 mins by Griess assay. It counts as physicochemical. The following applies: pH 7.4, 3 h, 100 µM. The procedure, abridged:
as §1

Data set [12] can be described thus: Induction of nitric oxide release in potassium phosphate buffer at pH 7.4 at 0.1 mM after 240 mins by Griess assay. The class given is physicochemical. The following applies: pH 7.4, 4 h, 100 µM. Put shortly:
as §1

A short description of data set [13]: Induction of nitric oxide release in potassium phosphate buffer at pH 7.4 at 0.1 mM after 300 mins by Griess assay. It counts as physicochemical. Particulars: pH 7.4, 5 h, 100 µM. The procedure, abridged: as §1
Data set [14] relates to Liver. The data set is described as follows: Induction of hydrogen sulfide release in rat liver homogenate at 100 uM after 30 mins by microplate reader method (reference value: 1.03 to 1.21%). The class given is functional, tissue-based. Put shortly:
(§2)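 Compound was incubated at 37 °C for 0–90 min with fresh rat liver homogenate. The reaction was stopped with 1% zinc acetate and 10% trichloroacetic acid. N,N-dimethyl-p-phenylenediamine sulfate in 7.2 M HCl and FeCl3 in 1.2 M HCl were added, and absorbance was read at 670 nm after 10 min. Values were calculated against an NaHS standard curve as cumulative % conversion to H2S, n = 6.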

The test system of data set [15] is Liver. Put plainly: Induction of hydrogen sulfide release in rat liver homogenate at 100 uM after 90 mins by microplate reader method (reference value: 1.03 to 1.21%). It counts as functional, tissue-based. The procedure, abridged:
as §2

A short description of data set [16]: Antiplatelet activity in rabbit platelet-rich plasma assessed as inhibition of ADP-induced platelet aggregation at 0.1 mM preincubated for 5 mins followed by addition of ADP measured within 5 mins by Borns turbidimetric method. The class given is functional. Particulars: Oryctolagus cuniculus. Put shortly:
(§3)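 Rabbit carotid blood was citrated (3.8%, 9:1). PRP was obtained at 500 g for 10 min and PPP at 3000 g for 10 min. PRP was preincubated in duplicate for 5 min at 37 °C with 0.1 mM compound, plus carboxy-PTIO or BSS where indicated. ADP was then added and maximal light transmission recorded within 5 min, within 3 h of blood collection. Inhibition % was calculated versus control. Mean ± SD of three independent experiments.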

Data set [17] in a line: Antiplatelet activity in rabbit platelet-rich plasma assessed as inhibition of ADP-induced platelet aggregation preincubated for 5 mins followed by addition of ADP measured within 5 mins by Borns turbidimetric method. The class given is functional. The following applies: Oryctolagus cuniculus. Put shortly: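 Platelet-rich plasma from citrated rabbit carotid blood was preincubated in duplicate at 37 °C for 5 min with compound at 0.1, 0.2, 0.4, 0.8 or 1.6 mM. ADP-induced aggregation was then recorded turbidimetrically, as maximal light transmission within 5 min. Inhibition was calculated versus vehicle control, and IC50 values were derived. Mean ± SD, n = 6, ANOVA/Tukey.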

Data set [18] is described as follows: Antiplatelet activity in rabbit platelet-rich plasma assessed as inhibition of ADP-induced platelet aggregation at 0.1 mM preincubated for 5 mins followed by addition of ADP measured within 5 mins by Borns turbidimetric method in presence of H2S scavenger BSS. It counts as functional. Particulars: Oryctolagus cuniculus. Put shortly: as §3
Data set [19] has as its system Rattus norvegicus. The data set is described as follows: Neuroprotective activity in Sprague-Dawley rat model of transient middle cerebral artery occlusion stroke model assessed as reduction in neurological deficit at 380 mg/kg […] measured 24 hrs after middle cerebral artery occlusion by Longa's method. It counts as functional, organism-based.
Data set [20] concerns Rattus norvegicus. The data set is described as follows: Antioxidant activity in Sprague-Dawley rat brain tissue model of transient middle cerebral artery occlusion stroke model assessed as malondialdehyde levels per mg of protein at 80 mg/kg administered via oral gavage for 7 days after ischemia onset measured 24 hrs after reperfusion (reference value: 1.46 nmol). The class given is functional. The following applies: in the assay text read “before ischemia onset” for “after ischemia onset”. The procedure, abridged: (§4)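 Male SD rats (280–320 g; n = 12 per group) were gavaged daily for 7 days, with 0.5% CMC-Na as vehicle. Two hours after the last dose they were anesthetized with chloral hydrate (300 mg/kg ip) and underwent 2 h MCAO followed by reperfusion. Brains were taken 24 h after reperfusion, rinsed in cold saline and stored at −70 °C. Protein was quantified, then GSH, SOD, GSH-Px and MDA were measured by kits. Mean ± SD, n = 6, ANOVA/Tukey.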

The test system of data set [21] is Rattus norvegicus. Put plainly: Antioxidant activity in Sprague-Dawley rat brain tissue model of transient middle cerebral artery occlusion stroke model assessed as malondialdehyde levels per mg of protein at 380 mg/kg administered via oral gavage for 7 days after ischemia onset measured 24 hrs after reperfusion (reference value: 1.46 nmol). The following applies: in the assay text read “before ischemia onset” for “after ischemia onset”. The class given is functional. The procedure, abridged: as §4

Data set [22] relates to Rattus norvegicus. The data set is described as follows: Antioxidant activity in Sprague-Dawley rat brain tissue model of transient middle cerebral artery occlusion stroke model assessed as glutathione levels per mg of protein at 380 mg/kg administered via oral gavage for 7 days after ischemia onset measured 24 hrs after reperfusion by DTNB assay (reference value: 23.47 nmol). The class given is functional. The following applies: in the assay text read “before ischemia onset” for “after ischemia onset”. Put shortly:
as §4

The text below walks through data of ChEMBL document CHEMBL3792374, “Discovery of a ring-opened derivative of 3-n-butylphthalide bearing NO/H2S-donating moieties as a potential anti-ischemic stroke agent” (Eur J Med Chem, 2016).

What is called inhibition is the share of the control response that was lost under treatment. By IC50 is commonly meant the point on the concentration scale where inhibition reaches its midpoint.

Activity calls are given as the source filed them. The rule behind the calls is not given here.

For `CCCCC(OC(=O)CN1CCN(CCCCCOc2ccc(-c3cc(=S)ss3)cc2)CC1)c1ccccc1C(=O)Oc1ccc(/C=C/C(=O)OCCO[N+](=O)[O-])cc1OC` (racemic), the Activity in the data set on Rattus norvegicus [1] came out at 25.22 nmol; in the data set with Rattus norvegicus [2] it was 32.02%; in the data set on Rattus norvegicus [3] it was 29.57%; with Rattus norvegicus [4] it was 69.26%; in [5], 5.48 µM; in data set [6], 6.89 µM. Besides, the Activity in data set [7] was determined as 8.03 µM; in data set [8], 9.14 µM; in data set [9], 10.09 µM; in data set [10], 10.23 µM; in [11] it was 10.3 µM; in data set [12], 10.35 µM. For the same molecule, the Activity turned out to be 10.57 µM in data set [13]; 3.04% in the data set on Liver [14]; 4.4% with Liver [15]; 1.07 nmol with Rattus norvegicus [20]; 0.86 nmol with Rattus norvegicus [21]; 28.05 nmol in the data set on Rattus norvegicus [22]. In addition, the inhibition at 100 µM in [16] is 41%; in [18] it was 20.9%. In addition, the IC50 in [17] came out at 140 µM. In addition, the result in the data set on Rattus norvegicus [19] was Active.
